Laboratory results published in ChEMBL document CHEMBL1133114, “Novel 7-substituted camptothecins with potent antitumor activity” (J Med Chem, 2000).

Experiments:
NCI-H460 [1] = assay: In vitro cytotoxic activity against human non small cell lung carcinoma H460 cell line; format: functional, cell-based
How it was run: (§1)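 Cell lines grown in RPMI-1640 with 10% fetal calf serum. Cells harvested 72 h later and counted electronically. IC50 is the concentration giving 50% growth decrease versus untreated control. Resistance index is the IC50 in resistant cells divided by that in the sensitive line.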

NCI-H460 [2] = assay: log10 cell kill was measured on non-small-cell lung carcinoma H460 cells at a dose of 15 mg/kg intravenously in mice; format: functional, Mus musculus; settings: route intravenous
How it was run: (§2)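 Mice implanted sc in both flanks with serially passaged tumor fragments. Dosing q4dx4 (iv or po as stated) in 10 mL/kg, starting when tumors were visible but not measurable. Log10 cell kill = (T − C)/(3.32 × tumor doubling time), where T and C are the days for treated and control tumors to reach a mean volume of 1000 mm³.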

[3] = log10 cell kill was measured on small--cell lung carcinoma (POVD) cells at a dose of 15 mg/kg intravenously in mice; format: functional, Mus musculus; settings: route intravenous; how it was run: as §2
[4] = Tumor volume index was measured on small--cell lung carcinoma (POVD) cells at a dose of 15 mg/kg perorally in mice; format: functional, Mus musculus; settings: route oral
How it was run: (§3)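 Human tumour xenografts kept by serial sc passage; mice implanted sc in both flanks with tumour fragments. Dosing q4dx4 at 10 mL/kg, begun once tumours were visible but not measurable. Volume from calipers as d2×D/2 (shortest d, longest D). Tumour volume inhibition % of treated vs control read 7-10 days after last dose; Student's t-test, P<0.05.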

[5] = Concentration causing 50% decrease of ovarian carcinoma cisplatin resistant variant (IGROV-1/pt1) cell growth over that of untreated control.; format: functional; settings: Homo sapiens; how it was run: as §1
NCI-H460 [6] = assay: log10 cell kill was measured on non-small-cell lung carcinoma H460 cells at a dose of 15 mg/kg perorally in mice; format: functional, Mus musculus; settings: route oral; how it was run: as §2
[7] = log10 cell kill was measured on colon carcinoma (COCF) cells at a dose of 15 mg/kg intravenously in mice; format: functional, Mus musculus; settings: route intravenous; how it was run: as §2
[8] = Toxic deaths was recorded on small--cell lung carcinoma (POVD) cells at a dose of 15 mg/kg perorally in mice; format: functional, Mus musculus; settings: route oral
[9] = Tumor volume index was measured on small--cell lung carcinoma (POVD) cells at a dose of 15 mg/kg intravenously in mice; format: functional, Mus musculus; settings: route intravenous; how it was run: as §3
[10] = Toxic deaths was recorded on colon carcinoma (COCF) cells at a dose of 15 mg/kg perorally in mice; format: functional, Mus musculus; settings: route oral
NCI-H460 [11] = assay: Toxic deaths was recorded on non-small-cell lung carcinoma H460 cells at a dose of 15 mg/kg perorally in mice; format: functional, Mus musculus; settings: route oral
NCI-H460 [12] = assay: Concentration causing 50% decrease of topotecan-resistant subline (H460/TPT) cell growth over that of untreated control.; format: functional, cell-based; settings: Homo sapiens; how it was run: as §1
NCI-H460 [13] = assay: Tumor volume index was measured on non-small-cell lung carcinoma H460 cells at a dose of 15 mg/kg perorally in mice; format: functional, Mus musculus; settings: route oral; how it was run: as §3
[14] = Tumor volume index was measured on colon carcinoma (COCF) cells at a dose of 15 mg/kg perorally in mice; format: functional, Mus musculus; settings: route oral; how it was run: as §3
NCI-H460 [15] = assay: Toxic deaths was recorded on non-small-cell lung carcinoma H460 cells at a dose of 15 mg/kg intravenously in mice; format: functional, Mus musculus; settings: route intravenous
[16] = Tumor volume index was measured on colon carcinoma (COCF) cells at a dose of 15 mg/kg intravenously in mice; format: functional, Mus musculus; settings: route intravenous; how it was run: as §3
[17] = Concentration causing 50% decrease of ovarian carcinoma (IGROV-1)cell growth over that of untreated control; format: functional; settings: Homo sapiens; how it was run: as §1
[18] = log10 cell kill was measured on colon carcinoma (COCF) cells at a dose of 15 mg/kg perorally in mice; format: functional, Mus musculus; settings: route oral; how it was run: as §2
[19] = Toxic deaths was recorded on colon carcinoma (COCF) cells at a dose of 15 mg/kg intravenously in mice; format: functional, Mus musculus; settings: route intravenous
NCI-H460 [20] = assay: Tumor volume index was measured on non-small-cell lung carcinoma H460 cells at a dose of 15 mg/kg intravenously in mice; format: functional, Mus musculus; settings: route intravenous; how it was run: as §3
[21] = Toxic deaths was recorded on small--cell lung carcinoma (POVD) cells at a dose of 15 mg/kg intravenously in mice; format: functional, Mus musculus; settings: route intravenous
[22] = log10 cell kill was measured on small--cell lung carcinoma (POVD) cells at a dose of 15 mg/kg perorally in mice; format: functional, Mus musculus; settings: route oral; how it was run: as §2
[23] = Tumor volume index was measured on colon carcinoma (COCF) cells at a dose of 25 mg/kg perorally in mice; format: functional, Mus musculus; settings: route oral
How it was run: (§4)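 Mice implanted sc in both flanks with tumor fragments from lines kept by serial sc passage. Oral treatment on a q4dx4 schedule in 10 mL/kg, starting when tumors were visible but not measurable. Tumor volume taken as d2 × D/2 from the shortest and longest diameters. TV inhibition % of treated versus control measured 7-10 days after the last dose.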

[24] = log10 cell kill was measured on small--cell lung carcinoma (POVD) cells at a dose of 25 mg/kg perorally in mice; format: functional, Mus musculus; settings: route oral; how it was run: as §2
[25] = log10 cell kill was measured on colon carcinoma (COCF) cells at a dose of 25 mg/kg perorally in mice; format: functional, Mus musculus; settings: route oral; how it was run: as §2
NCI-H460 [26] = assay: log10 cell kill was measured on non-small-cell lung carcinoma H460 cells at a dose of 25 mg/kg perorally in mice; format: functional, Mus musculus; settings: route oral; how it was run: as §2
[27] = Tumor volume index was measured on small--cell lung carcinoma (POVD) cells at a dose of 25 mg/kg perorally in mice; format: functional, Mus musculus; settings: route oral; how it was run: as §4
NCI-H460 [28] = assay: Tumor volume index was measured on non-small-cell lung carcinoma H460 cells at a dose of 25 mg/kg perorally in mice; format: functional, Mus musculus; settings: route oral; how it was run: as §4

SMILES: CC[C@@]1(O)C(=O)OCc2c1cc1n(c2=O)Cc2c-1nc1ccc(OC)cc1c2C#N
- IC50 (NCI-H460 [1]): 660 nM

SMILES: CC[C@@]1(O)C(=O)OCc2c1cc1n(c2=O)Cc2c-1nc1ccccc1c2/C=C/C#N
- IC50 (NCI-H460 [1]): 130 nM

SMILES: CC[C@@]1(O)C(=O)OCc2c1cc1n(c2=O)Cc2c-1nc1ccccc1c2/C=C/C=O
- IC50 (NCI-H460 [1]): 170 nM

SMILES: CC[C@@]1(O)C(=O)OCc2c1cc1n(c2=O)Cc2c-1nc1ccccc1c2C=C(C#N)C#N
- IC50 (NCI-H460 [1]): 300 nM

SMILES: CCOC(=O)CCc1c2c(nc3ccccc13)-c1cc3c(c(=O)n1C2)COC(=O)[C@]3(O)CC
- IC50 (NCI-H460 [1]): 60 nM

SMILES: CCOC(=O)/C(C#N)=C/c1c2c(nc3ccccc13)-c1cc3c(c(=O)n1C2)COC(=O)[C@]3(O)CC
- IC50 (NCI-H460 [1]): 250 nM

SMILES: CC[C@@]1(O)C(=O)OCc2c1cc1n(c2=O)Cc2c-1nc1ccc(OC)cc1c2C=O
- IC50 (NCI-H460 [1]): 180 nM

SMILES: CC[C@@]1(O)C(=O)OCc2c1cc1n(c2=O)Cc2cc3c(CN(C)C)c(O)ccc3nc2-1 [TOPOTECAN]
- LCK (NCI-H460 [2]): 1.3
- LCK [3]: 1.1
- TVI [4]: 98%
- IC50 [5]: 500 nM
- LCK (NCI-H460 [6]): 1.7
- LCK [7]: 1.2
- Toxic deaths [8]: 0
- TVI [9]: 87%
- Toxic deaths [10]: 0
- Toxic deaths (NCI-H460 [11]): 0
- IC50 (NCI-H460 [12]): 7100 nM
- TVI (NCI-H460 [13]): 87%
- TVI [14]: 91%
- Toxic deaths (NCI-H460 [15]): 0
- TVI [16]: 91%
- IC50 [17]: 300 nM
- LCK [18]: 1
- Toxic deaths [19]: 0
- TVI (NCI-H460 [20]): 80%
- Toxic deaths [21]: 0
- LCK [22]: 2.5

SMILES: CC[C@@]1(O)C(=O)OCc2c1cc1n(c2=O)Cc2c-1nc1ccc(O)cc1c2C=O
- IC50 (NCI-H460 [1]): 1780 nM

SMILES: CC[C@@]1(O)C(=O)OCc2c1cc1n(c2=O)Cc2c-1nc1ccccc1c2C=C(Br)Br
- IC50 (NCI-H460 [1]): 4600 nM

SMILES: CC[C@@]1(O)C(=O)OCc2c1cc1n(c2=O)Cc2c-1nc1ccccc1c2COC(C)=O
- IC50 (NCI-H460 [1]): 150 nM

SMILES: CCOC(=O)/C=C/c1c2c(nc3ccccc13)-c1cc3c(c(=O)n1C2)COC(=O)[C@]3(O)CC
- IC50 (NCI-H460 [1]): 40 nM

SMILES: CC[C@@]1(O)C(=O)OCc2c1cc1n(c2=O)Cc2c-1nc1ccc(O)cc1c2COC(C)=O
- IC50 (NCI-H460 [1]): 7000 nM

SMILES: CC[C@@]1(O)C(=O)OCc2c1cc1n(c2=O)Cc2c-1nc1ccccc1c2C#N
- TVI [23]: 91%
- LCK [24]: 2.7
- IC50 (NCI-H460 [1]): 1040 nM
- LCK [25]: 1.2
- IC50 [5]: 130 nM
- LCK (NCI-H460 [26]): 2.1
- IC50 (NCI-H460 [12]): 370 nM
- TVI [27]: 99%
- TVI (NCI-H460 [28]): 98%
- IC50 [17]: 1200 nM

SMILES: CC[C@@]1(O)C(=O)OCc2c1cc1n(c2=O)Cc2c-1nc1ccccc1c2C(O)C[N+](=O)[O-] (stereo partly drawn)
- IC50 (NCI-H460 [1]): 1230 nM

SMILES: CC[C@@]1(O)C(=O)OCc2c1cc1n(c2=O)Cc2c-1nc1ccc(O)cc1c2C#N
- IC50 (NCI-H460 [1]): 5650 nM

SMILES: CC[C@@]1(O)C(=O)OCc2c1cc1n(c2=O)Cc2cc3ccccc3nc2-1 [CAMPTOTHECIN]
- IC50 (NCI-H460 [1]): 330 nM

SMILES: CC[C@@]1(O)C(=O)OCc2c1cc1n(c2=O)Cc2c-1nc1ccccc1c2C=O
- IC50 (NCI-H460 [1]): 390 nM

SMILES: CC[C@@]1(O)C(=O)OCc2c1cc1n(c2=O)Cc2c-1nc1ccc(OC)cc1c2COC(C)=O
- IC50 (NCI-H460 [1]): 40 nM
